Data taken from ChEMBL document CHEMBL1153921, “Design, synthesis, and biological evaluation of novel 1-(1H-1,2,4-triazole-1-yl)-2-(2,4-difluorophenyl)-3-substituted benzylamino-2-propanols” (2009).
≈ marks a conversion by molar mass, not a printed value.

Columns and labels:
Assay type in all cases: functional
Pichia kudriavzevii = experiment: Antimicrobial activity against Candida krusei by micro-broth dilution method
How it was run: (§1)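 Clinical isolates. Tested by broth microdilution in 96-well plates following NCCLS M27-A2. MIC80, the minimum concentration inhibiting growth by 80%, was recorded. Marketed reference antifungals were included as positive controls.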

Candida albicans = experiment: Antimicrobial activity against Candida albicans by micro-broth dilution method
How it was run: (§2)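 ATCC standard strains. Broth microdilution in 96-well plates following NCCLS M27-A2 (reference broth dilution method for yeasts). Endpoint is MIC80, the lowest concentration giving 80% growth inhibition. Marketed reference antifungals ran alongside as positive controls.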

Cryptococcus neoformans = experiment: Antimicrobial activity against Cryptococcus neoformans by micro-broth dilution method; how it was run: as §2
Candida parapsilosis = experiment: Antimicrobial activity against Candida parapsilosis by micro-broth dilution method; settings: Lodderomyces parapsilosis; how it was run: as §1
Candida tropicalis = experiment: Antimicrobial activity against Candida tropicalis by micro-broth dilution method; how it was run: as §1
Trichophyton rubrum = experiment: Antimicrobial activity against Trichophyton rubrum by micro-broth dilution method; how it was run: as §1
Nannizzia gypsea = experiment: Antimicrobial activity against Microsporum gypseum by micro-broth dilution method; how it was run: as §1
Aspergillus fumigatus = experiment: Antimicrobial activity against Aspergillus fumigatus by micro-broth dilution method; how it was run: as §1

Row | MIC80 (Pichia kudriavzevii) | MIC80 (Candida albicans) | MIC80 (Cryptococcus neoformans) | MIC80 (Candida parapsilosis) | MIC80 (Candida tropicalis) | MIC80 (Trichophyton rubrum) | MIC80 (Nannizzia gypsea) | MIC80 (Aspergillus fumigatus) | SMILES
1 | 1 µg/mL (≈ 2.41 µM) | 1 µg/mL (≈ 2.41 µM) | 0.25 µg/mL (≈ 0.603 µM) | 0.25 µg/mL (≈ 0.603 µM) | 0.25 µg/mL (≈ 0.603 µM) | 1 µg/mL (≈ 2.41 µM) | 0.0156 µg/mL (≈ 0.0376 µM) | > 64 µg/mL | CCCCN(Cc1ccccc1C)CC(O)(Cn1cncn1)c1ccc(F)cc1F (stereo unspecified)
2 | 0.25 µg/mL (≈ 0.594 µM) | 0.0156 µg/mL (≈ 0.0371 µM) | 1 µg/mL (≈ 2.38 µM) | 0.25 µg/mL (≈ 0.594 µM) | 1 µg/mL (≈ 2.38 µM) | 0.25 µg/mL (≈ 0.594 µM) | 1 µg/mL (≈ 2.38 µM) | > 64 µg/mL | CC(C)N(Cc1cccc(Cl)c1)CC(O)(Cn1cncn1)c1ccc(F)cc1F (stereo unspecified)
3 | 1 µg/mL (≈ 2.41 µM) | 4 µg/mL (≈ 9.65 µM) | 0.25 µg/mL (≈ 0.603 µM) | 1 µg/mL (≈ 2.41 µM) | 1 µg/mL (≈ 2.41 µM) | 1 µg/mL (≈ 2.41 µM) | 0.25 µg/mL (≈ 0.603 µM) | > 64 µg/mL | CCCCN(Cc1ccc(C)cc1)CC(O)(Cn1cncn1)c1ccc(F)cc1F (stereo unspecified)
4 | 0.0625 µg/mL (≈ 0.156 µM) | 0.0625 µg/mL (≈ 0.156 µM) | 0.25 µg/mL (≈ 0.624 µM) | 0.0625 µg/mL (≈ 0.156 µM) | 0.0625 µg/mL (≈ 0.156 µM) | 0.25 µg/mL (≈ 0.624 µM) | 0.0156 µg/mL (≈ 0.039 µM) | > 64 µg/mL | CCCN(Cc1ccc(C)cc1)CC(O)(Cn1cncn1)c1ccc(F)cc1F (stereo unspecified)
5 | 0.0625 µg/mL (≈ 0.148 µM) | 0.0625 µg/mL (≈ 0.148 µM) | 0.0625 µg/mL (≈ 0.148 µM) | 0.25 µg/mL (≈ 0.594 µM) | 0.25 µg/mL (≈ 0.594 µM) | 1 µg/mL (≈ 2.38 µM) | 0.0625 µg/mL (≈ 0.148 µM) | 64 µg/mL (≈ 152 µM) | CCCN(Cc1ccc(Cl)cc1)CC(O)(Cn1cncn1)c1ccc(F)cc1F (stereo unspecified)
6 | 0.25 µg/mL (≈ 0.594 µM) | 0.25 µg/mL (≈ 0.594 µM) | 0.0625 µg/mL (≈ 0.148 µM) | 0.25 µg/mL (≈ 0.594 µM) | 0.25 µg/mL (≈ 0.594 µM) | 4 µg/mL (≈ 9.5 µM) | 0.0156 µg/mL (≈ 0.0371 µM) | > 64 µg/mL | CCCN(Cc1ccccc1Cl)CC(O)(Cn1cncn1)c1ccc(F)cc1F (stereo unspecified)
7 | 1 µg/mL (≈ 2.24 µM) | 0.0156 µg/mL (≈ 0.035 µM) | 0.0625 µg/mL (≈ 0.14 µM) | 0.25 µg/mL (≈ 0.561 µM) | 0.0625 µg/mL (≈ 0.14 µM) | 0.25 µg/mL (≈ 0.561 µM) | 0.0625 µg/mL (≈ 0.14 µM) | > 64 µg/mL | CCCCN(Cc1ccc([N+](=O)[O-])cc1)CC(O)(Cn1cncn1)c1ccc(F)cc1F (stereo unspecified)
8 | 0.0625 µg/mL (≈ 0.156 µM) | 0.0625 µg/mL (≈ 0.156 µM) | 0.25 µg/mL (≈ 0.624 µM) | 0.0625 µg/mL (≈ 0.156 µM) | 0.0625 µg/mL (≈ 0.156 µM) | 4 µg/mL (≈ 9.99 µM) | 0.0039 µg/mL (≈ 0.00974 µM) | > 64 µg/mL | CCCN(Cc1ccccc1C)CC(O)(Cn1cncn1)c1ccc(F)cc1F (stereo unspecified)
9 | 0.0625 µg/mL (≈ 0.155 µM) | 0.0625 µg/mL (≈ 0.155 µM) | 0.0625 µg/mL (≈ 0.155 µM) | 0.0625 µg/mL (≈ 0.155 µM) | 0.25 µg/mL (≈ 0.618 µM) | 1 µg/mL (≈ 2.47 µM) | 0.0039 µg/mL (≈ 0.00964 µM) | > 64 µg/mL | CCCN(Cc1ccc(F)cc1)CC(O)(Cn1cncn1)c1ccc(F)cc1F (stereo unspecified)
10 | 1 µg/mL (≈ 2.2 µM) | 0.25 µg/mL (≈ 0.549 µM) | 1 µg/mL (≈ 2.2 µM) | 1 µg/mL (≈ 2.2 µM) | 4 µg/mL (≈ 8.78 µM) | 1 µg/mL (≈ 2.2 µM) | 0.0156 µg/mL (≈ 0.0343 µM) | > 64 µg/mL | CCCN(Cc1ccc(Cl)cc1Cl)CC(O)(Cn1cncn1)c1ccc(F)cc1F (stereo unspecified)
11 | 0.25 µg/mL (≈ 0.624 µM) | 0.0156 µg/mL (≈ 0.039 µM) | 0.25 µg/mL (≈ 0.624 µM) | 0.0625 µg/mL (≈ 0.156 µM) | 0.25 µg/mL (≈ 0.624 µM) | 0.25 µg/mL (≈ 0.624 µM) | 0.0625 µg/mL (≈ 0.156 µM) | > 64 µg/mL | Cc1ccccc1CN(CC(O)(Cn1cncn1)c1ccc(F)cc1F)C(C)C (stereo unspecified)
12 | 0.25 µg/mL (≈ 0.624 µM) | 1 µg/mL (≈ 2.5 µM) | 0.25 µg/mL (≈ 0.624 µM) | 0.25 µg/mL (≈ 0.624 µM) | 1 µg/mL (≈ 2.5 µM) | 0.0625 µg/mL (≈ 0.156 µM) | 0.0625 µg/mL (≈ 0.156 µM) | 64 µg/mL (≈ 160 µM) | Cc1ccc(CN(CC(O)(Cn2cncn2)c2ccc(F)cc2F)C(C)C)cc1 (stereo unspecified)
13 | 0.0625 µg/mL (≈ 0.155 µM) | 0.0625 µg/mL (≈ 0.155 µM) | 0.0625 µg/mL (≈ 0.155 µM) | 0.0625 µg/mL (≈ 0.155 µM) | 0.25 µg/mL (≈ 0.618 µM) | 0.25 µg/mL (≈ 0.618 µM) | 0.0625 µg/mL (≈ 0.155 µM) | > 64 µg/mL | CC(C)N(Cc1ccc(F)cc1)CC(O)(Cn1cncn1)c1ccc(F)cc1F (stereo unspecified)
14 | 0.25 µg/mL (≈ 0.624 µM) | 0.0625 µg/mL (≈ 0.156 µM) | 0.0625 µg/mL (≈ 0.156 µM) | 0.0625 µg/mL (≈ 0.156 µM) | 0.0625 µg/mL (≈ 0.156 µM) | 0.25 µg/mL (≈ 0.624 µM) | 0.0156 µg/mL (≈ 0.039 µM) | > 64 µg/mL | CCCCN(Cc1ccccc1)CC(O)(Cn1cncn1)c1ccc(F)cc1F (stereo unspecified)
15 | 1 µg/mL (≈ 2.39 µM) | 0.25 µg/mL (≈ 0.597 µM) | 0.25 µg/mL (≈ 0.597 µM) | 0.0625 µg/mL (≈ 0.149 µM) | 0.25 µg/mL (≈ 0.597 µM) | 1 µg/mL (≈ 2.39 µM) | 0.0156 µg/mL (≈ 0.0373 µM) | > 64 µg/mL | CCCCN(Cc1ccc(F)cc1)CC(O)(Cn1cncn1)c1ccc(F)cc1F (stereo unspecified)
16 | 0.25 µg/mL (≈ 0.537 µM) | 0.0625 µg/mL (≈ 0.134 µM) | 0.25 µg/mL (≈ 0.537 µM) | 0.0039 µg/mL (≈ 0.00838 µM) | 0.25 µg/mL (≈ 0.537 µM) | 1 µg/mL (≈ 2.15 µM) | 0.0625 µg/mL (≈ 0.134 µM) | > 64 µg/mL | CCCN(Cc1ccccc1Br)CC(O)(Cn1cncn1)c1ccc(F)cc1F (stereo unspecified)

Row | SMILES | MIC80 (Pichia kudriavzevii) | MIC80 (Candida albicans) | MIC80 (Cryptococcus neoformans) | MIC80 (Candida parapsilosis) | MIC80 (Candida tropicalis) | MIC80 (Trichophyton rubrum) | MIC80 (Nannizzia gypsea) | MIC80 (Aspergillus fumigatus)
17 | C[C@@H](c1ncncc1F)[C@](O)(Cn1cncn1)c1ccc(F)cc1F [VORICONAZOLE] | 0.0625 µg/mL (≈ 0.179 µM) | 0.0156 µg/mL (≈ 0.0447 µM) | 0.0156 µg/mL (≈ 0.0447 µM) | 0.0039 µg/mL (≈ 0.0112 µM) | 0.0039 µg/mL (≈ 0.0112 µM) | 0.0625 µg/mL (≈ 0.179 µM) | 0.0039 µg/mL (≈ 0.0112 µM) | 0.25 µg/mL (≈ 0.716 µM)
